Published values collected from several papers.
Protocols differ between the studies behind these lines.
CYP3A4: Cytochrome P450 3A4 (CYP3A4, Homo sapiens, UniProt P08684)

CN(C)c1ncnc2c1ncn2[C@@H]1O[C@H](CCl)[C@@H](NC(=O)[C@@H](CSC(c2ccccc2)c2ccccc2)NC(=O)OC(C)(C)C)[C@H]1O — CC50 (Vero; cell growth or viability, MTT): 67.4 µM
COCCCOc1ccnc(C[S+]([O-])c2nc3ccccc3[nH]2)c1C (centres unmarked) — inhibition (CYP3A4; enzyme activity, inhibitor; 30 µM, 1 h, pH 7.4): 50 to 60%
COc1ccc2c(c1)C[C@H]1[C@@H](OC(=O)c3ccccc3)[C@H](OC(C)=O)C(COC(=O)c3ccccc3)=C[C@H]1O2 — viability (RAW264.7; cell growth or viability, MTT; 15 µM, 24 h): 91.9%
CNC(=O)n1ccc2cc(Oc3ccnc(NC(=O)c4ccc(C5CCN(CCO)CC5)cc4)c3)c(OCCOC)cc21 — Vd/F (human, plasma; oral, 35 mg, single dose, fasted, healthy volunteers): 11800 L
COc1ccc2[nH]c([S+]([O-])Cc3ncc(C)c(OC)c3C)nc2c1 (centres unmarked) — inhibition (CYP3A4; enzyme activity, inhibitor; 30 µM, 1 h, pH 7.4): 50 to 60%
CC(=O)O[C@@]12CO[C@@H]1C[C@H](O)[C@@]1(C)C(=O)[C@H](O)C3=C(C)[C@@H](OC(=O)[C@H](O)[C@@H](NC(=O)OC(C)(C)C)c4ccccc4)C[C@@](O)([C@@H](OC(=O)c4ccccc4)[C@H]21)C3(C)C — Cmax (male Kunming mouse, lung; oral, 20 mg/kg): 142 ng/g
Cl.[2H]C([2H])([2H])CC(=O)c1cnc(NC(=O)C2CC2)cc1Nc1cccc(-c2ncn(C([2H])([2H])[2H])n2)c1OC — Vd/F (human, plasma; oral, 10 mg, multiple doses, once daily, fasted): 167 L
NC(=S)NN=Cc1ncccc1N — Vd/F (human, plasma; oral): 223 L
CCN1CCN(Cc2ccc(NC(=O)c3ccc(C)c(NC(=O)c4cncc(-c5cccs5)c4)c3)cc2C(F)(F)F)CC1 — Cmax (mouse, plasma; intraperitoneal, 30 mg/kg, single dose): 716 ng/mL
CC(=O)OC[C@@]1(COC(=O)c2ccccc2)O[C@H]1/C=C\COC(=O)c1ccccc1 — viability (RAW264.7; cell growth or viability, MTT; 15 µM, 24 h): 99.8%
Cn1cc(Nc2nc(N)nc(-c3cccc(-n4ccc5cc(C6CC6)cc(F)c5c4=O)c3CO)n2)cn1 — Vd/F (human, plasma; oral, 900 mg, single dose, fasted, suspension): 212 L
Cc1ccc(C(=O)Nc2ccc(CN3CCN(C)CC3)c(C(F)(F)F)c2)cc1C#Cc1cnc2[nH]ncc2c1 — Vd/F (human, plasma; oral, 20 mg, healthy volunteers): 8220 L
COc1ccc2c(c1)C[C@]1(OC)C(=O)/C(=C(O)\C=C\c3ccccc3)C(=O)C[C@]1(OC)O2 — viability (RAW264.7; cell growth or viability, MTT; 15 µM, 24 h): 92.8%
COc1cc(O)c2c(c1)C(=O)c1cc(C)cc(O)c1C2=O — Ki (CYP3A4; enzyme activity, inhibitor; human, liver microsomes; pH 7.4, testosterone probe): 6.07 µM
